# Test results taken from ChEMBL document CHEMBL1165965, “Synthesis and structure-activity relationships of 1,2,3,4-tetrahydropyrido[2,3-b]pyrazines as potent and selective inhibitors of the anaplastic lymphoma kinase” (Bioorg Med Chem, 2010).
# How the values were obtained:
# [1] = target: Dual specificity tyrosine-phosphorylation-regulated kinase 1A (Homo sapiens) (UniProt Q13627); test: Inhibition of DYRK1A at 1 uM
# [2] = test system: Phosphatidylinositol 4,5-bisphosphate 3-kinase catalytic subunit alpha isoform (Homo sapiens), P42336 [M1043I]; test: Inhibition of PIK3CA M1043I mutant at 1 uM
# [3] = target: T1, Mitogen-activated protein kinase kinase kinase 5 (Homo sapiens) (UniProt Q99683); test: Inhibition of ASK1 at 1 uM
# T1 sequence (whole entry): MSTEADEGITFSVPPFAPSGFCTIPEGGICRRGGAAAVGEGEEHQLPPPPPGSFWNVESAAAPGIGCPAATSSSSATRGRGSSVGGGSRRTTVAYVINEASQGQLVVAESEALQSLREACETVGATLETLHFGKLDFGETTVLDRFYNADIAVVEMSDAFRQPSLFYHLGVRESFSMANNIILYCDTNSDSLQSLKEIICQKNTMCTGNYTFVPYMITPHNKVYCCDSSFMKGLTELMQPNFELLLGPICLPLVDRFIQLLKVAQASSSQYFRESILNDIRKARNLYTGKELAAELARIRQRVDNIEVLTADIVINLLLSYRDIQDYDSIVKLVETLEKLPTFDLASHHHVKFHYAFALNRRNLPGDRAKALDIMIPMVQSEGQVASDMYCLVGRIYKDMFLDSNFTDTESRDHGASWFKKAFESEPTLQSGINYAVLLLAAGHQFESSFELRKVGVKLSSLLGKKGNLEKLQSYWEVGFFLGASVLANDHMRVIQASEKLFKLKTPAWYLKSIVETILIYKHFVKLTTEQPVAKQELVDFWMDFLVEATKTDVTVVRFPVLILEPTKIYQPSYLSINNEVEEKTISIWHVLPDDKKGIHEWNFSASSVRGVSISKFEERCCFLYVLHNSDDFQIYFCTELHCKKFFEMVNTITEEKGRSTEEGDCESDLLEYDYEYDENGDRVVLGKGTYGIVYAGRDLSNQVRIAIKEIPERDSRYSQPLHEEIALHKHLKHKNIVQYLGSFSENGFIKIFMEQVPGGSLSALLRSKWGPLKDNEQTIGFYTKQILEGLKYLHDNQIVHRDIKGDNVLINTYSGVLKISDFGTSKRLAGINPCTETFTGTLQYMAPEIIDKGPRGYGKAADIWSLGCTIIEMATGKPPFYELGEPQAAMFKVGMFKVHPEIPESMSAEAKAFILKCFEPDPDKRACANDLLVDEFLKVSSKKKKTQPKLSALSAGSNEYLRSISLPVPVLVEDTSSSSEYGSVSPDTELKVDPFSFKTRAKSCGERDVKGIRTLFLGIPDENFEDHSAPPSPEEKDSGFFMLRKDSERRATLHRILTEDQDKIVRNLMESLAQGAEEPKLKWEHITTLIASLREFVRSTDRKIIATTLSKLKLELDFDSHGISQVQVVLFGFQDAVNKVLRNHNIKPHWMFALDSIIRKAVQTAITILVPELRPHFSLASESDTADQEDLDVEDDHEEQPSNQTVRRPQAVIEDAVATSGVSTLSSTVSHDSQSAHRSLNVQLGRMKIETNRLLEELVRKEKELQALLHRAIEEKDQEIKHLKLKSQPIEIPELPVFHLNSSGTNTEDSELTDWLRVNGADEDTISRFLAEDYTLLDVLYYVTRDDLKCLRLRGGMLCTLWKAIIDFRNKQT
# Procedure, shortened: (§1)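 Ambit KINOMEscan screen at a single concentration across a 250–400 kinase panel, recorded as percent inhibition. Selectivity was expressed as S(90), the fraction of kinases inhibited >90%.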
# [4] = target: Tyrosine-protein kinase HCK (Homo sapiens) (UniProt P08631); test: Inhibition of HCK at 1 uM
# Procedure, shortened: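 Single-concentration screen on the Ambit KINOMEscan platform, run against a panel of 250–400 kinases. Per-kinase inhibition was also summarized as S(90), the fraction of kinases inhibited by more than 90%.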
# [5] = target: Serine/threonine-protein kinase Chk2 (Homo sapiens) (UniProt O96017); test: Inhibition of CHEK2 at 1 uM
# [6] = target: Serine/threonine-protein kinase MRCK gamma (Homo sapiens) (UniProt Q6DT37); test: Inhibition of DMPK2 at 1 uM
# Procedure, shortened: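 Single-concentration screen using Ambit Bioscience KINOMEscan technology across a panel of 250–400 kinases. Per-kinase inhibition from this screen was summarized as S(90), the fraction of kinases inhibited by more than 90%.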
# [7] = target: Non-receptor tyrosine-protein kinase TYK2 (Homo sapiens) (UniProt P29597); test: Inhibition of TYK2 JH2 pseudokinase domain at 1 uM
# [8] = target: Tyrosine-protein kinase receptor UFO (Homo sapiens) (UniProt P30530); test: Inhibition of AXL at 1 uM; procedure, shortened: as §1
# [9] = target: T2, Rhodopsin kinase GRK1 (Homo sapiens) (UniProt Q15835); test: Inhibition of GRK1 at 1 uM
# T2 sequence (whole entry): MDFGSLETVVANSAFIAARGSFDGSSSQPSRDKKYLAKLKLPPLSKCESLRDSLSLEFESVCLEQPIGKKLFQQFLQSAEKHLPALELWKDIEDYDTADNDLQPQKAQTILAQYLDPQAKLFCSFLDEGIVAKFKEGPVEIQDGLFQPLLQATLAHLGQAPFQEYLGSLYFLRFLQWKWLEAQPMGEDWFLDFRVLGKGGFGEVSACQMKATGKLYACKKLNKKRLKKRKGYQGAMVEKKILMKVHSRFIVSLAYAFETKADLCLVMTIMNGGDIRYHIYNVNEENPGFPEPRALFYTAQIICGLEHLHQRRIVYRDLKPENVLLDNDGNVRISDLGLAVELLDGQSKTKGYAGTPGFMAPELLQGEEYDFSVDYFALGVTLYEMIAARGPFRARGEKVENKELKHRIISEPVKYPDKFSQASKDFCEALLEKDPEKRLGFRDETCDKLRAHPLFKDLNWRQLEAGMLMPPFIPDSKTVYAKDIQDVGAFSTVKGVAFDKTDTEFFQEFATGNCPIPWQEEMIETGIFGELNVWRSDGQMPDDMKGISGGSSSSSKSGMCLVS
# [10] = target: Serine/threonine-protein kinase B-raf (Homo sapiens) (UniProt P15056); test: Inhibition of BRAF at 1 uM; procedure, shortened: as §1
# [11] = target: Mitogen-activated protein kinase kinase kinase kinase 1 (Homo sapiens) (UniProt Q92918); test: Inhibition of HPK1 at 1 uM
# Sequence of Mitogen-activated protein kinase kinase kinase kinase 1 (Homo sapiens) (Q92918 whole entry, looked up): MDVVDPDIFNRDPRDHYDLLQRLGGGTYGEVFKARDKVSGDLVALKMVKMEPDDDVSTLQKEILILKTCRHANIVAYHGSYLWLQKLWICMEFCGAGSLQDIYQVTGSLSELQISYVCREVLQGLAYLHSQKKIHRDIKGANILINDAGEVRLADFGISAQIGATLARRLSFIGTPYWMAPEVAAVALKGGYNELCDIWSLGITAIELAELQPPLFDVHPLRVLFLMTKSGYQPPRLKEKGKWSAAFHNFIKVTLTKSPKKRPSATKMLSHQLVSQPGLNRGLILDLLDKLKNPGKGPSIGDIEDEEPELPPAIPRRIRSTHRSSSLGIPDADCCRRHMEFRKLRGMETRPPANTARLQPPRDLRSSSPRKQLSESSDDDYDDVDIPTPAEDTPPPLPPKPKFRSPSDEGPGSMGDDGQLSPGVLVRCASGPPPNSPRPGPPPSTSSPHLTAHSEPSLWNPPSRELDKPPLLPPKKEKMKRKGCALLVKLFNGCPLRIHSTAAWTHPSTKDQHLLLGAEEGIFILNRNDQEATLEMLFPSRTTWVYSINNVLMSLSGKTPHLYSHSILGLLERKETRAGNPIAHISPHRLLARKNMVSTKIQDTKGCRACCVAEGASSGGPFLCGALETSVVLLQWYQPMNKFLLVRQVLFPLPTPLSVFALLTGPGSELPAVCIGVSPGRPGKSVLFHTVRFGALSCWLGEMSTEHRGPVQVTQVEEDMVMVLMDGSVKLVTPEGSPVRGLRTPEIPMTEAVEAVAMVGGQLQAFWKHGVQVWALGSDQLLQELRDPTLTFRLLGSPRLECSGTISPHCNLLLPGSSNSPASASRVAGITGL
# Sequence of Tyrosine-protein kinase HCK (Homo sapiens) (P08631 2-526 limits assumed): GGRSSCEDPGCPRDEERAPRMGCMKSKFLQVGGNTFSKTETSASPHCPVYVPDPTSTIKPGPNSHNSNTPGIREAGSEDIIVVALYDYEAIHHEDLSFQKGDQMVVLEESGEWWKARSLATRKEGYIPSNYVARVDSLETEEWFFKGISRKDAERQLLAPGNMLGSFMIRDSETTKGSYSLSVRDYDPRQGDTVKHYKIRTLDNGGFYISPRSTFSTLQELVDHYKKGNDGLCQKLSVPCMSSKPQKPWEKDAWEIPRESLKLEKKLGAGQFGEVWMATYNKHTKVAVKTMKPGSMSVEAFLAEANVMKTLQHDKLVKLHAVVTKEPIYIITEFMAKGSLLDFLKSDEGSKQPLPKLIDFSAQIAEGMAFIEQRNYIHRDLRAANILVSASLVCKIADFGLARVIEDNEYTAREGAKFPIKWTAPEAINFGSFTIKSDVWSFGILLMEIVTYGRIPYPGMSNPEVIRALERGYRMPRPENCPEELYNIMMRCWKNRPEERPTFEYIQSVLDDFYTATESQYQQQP
# Sequence of Non-receptor tyrosine-protein kinase TYK2 (Homo sapiens) (P29597 whole entry, the tested form may be a part): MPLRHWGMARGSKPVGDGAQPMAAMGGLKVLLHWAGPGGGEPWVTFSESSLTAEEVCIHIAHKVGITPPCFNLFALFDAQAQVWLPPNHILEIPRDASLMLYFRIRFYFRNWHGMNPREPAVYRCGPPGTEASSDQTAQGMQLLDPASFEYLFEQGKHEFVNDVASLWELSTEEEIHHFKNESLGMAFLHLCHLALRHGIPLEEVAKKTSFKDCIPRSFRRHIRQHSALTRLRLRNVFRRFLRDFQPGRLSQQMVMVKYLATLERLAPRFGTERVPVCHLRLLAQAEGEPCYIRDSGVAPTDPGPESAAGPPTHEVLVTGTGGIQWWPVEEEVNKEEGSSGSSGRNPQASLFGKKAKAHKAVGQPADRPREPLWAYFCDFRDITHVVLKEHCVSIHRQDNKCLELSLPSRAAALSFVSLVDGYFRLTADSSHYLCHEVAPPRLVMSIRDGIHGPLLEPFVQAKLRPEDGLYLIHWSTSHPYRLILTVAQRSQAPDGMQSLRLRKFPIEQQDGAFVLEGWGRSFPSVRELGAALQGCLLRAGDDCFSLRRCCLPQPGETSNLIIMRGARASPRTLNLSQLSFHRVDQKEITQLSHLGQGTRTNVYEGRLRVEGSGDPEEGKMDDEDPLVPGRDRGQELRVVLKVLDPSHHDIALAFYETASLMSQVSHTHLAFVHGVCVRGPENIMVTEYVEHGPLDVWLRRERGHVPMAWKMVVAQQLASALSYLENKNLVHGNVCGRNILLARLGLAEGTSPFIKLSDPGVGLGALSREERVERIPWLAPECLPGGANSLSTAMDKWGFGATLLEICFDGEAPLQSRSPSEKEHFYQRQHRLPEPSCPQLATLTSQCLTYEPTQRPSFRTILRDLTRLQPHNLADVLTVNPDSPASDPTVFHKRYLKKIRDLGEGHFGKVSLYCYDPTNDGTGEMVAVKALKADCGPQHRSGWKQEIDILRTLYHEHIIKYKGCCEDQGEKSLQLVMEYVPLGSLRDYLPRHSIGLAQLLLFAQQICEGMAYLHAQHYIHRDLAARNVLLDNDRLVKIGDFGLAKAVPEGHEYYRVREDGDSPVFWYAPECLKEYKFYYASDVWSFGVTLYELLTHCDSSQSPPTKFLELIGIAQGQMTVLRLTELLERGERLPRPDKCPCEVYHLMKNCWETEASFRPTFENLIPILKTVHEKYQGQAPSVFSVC
# Sequence of Serine/threonine-protein kinase B-raf (Homo sapiens) (P15056 whole entry): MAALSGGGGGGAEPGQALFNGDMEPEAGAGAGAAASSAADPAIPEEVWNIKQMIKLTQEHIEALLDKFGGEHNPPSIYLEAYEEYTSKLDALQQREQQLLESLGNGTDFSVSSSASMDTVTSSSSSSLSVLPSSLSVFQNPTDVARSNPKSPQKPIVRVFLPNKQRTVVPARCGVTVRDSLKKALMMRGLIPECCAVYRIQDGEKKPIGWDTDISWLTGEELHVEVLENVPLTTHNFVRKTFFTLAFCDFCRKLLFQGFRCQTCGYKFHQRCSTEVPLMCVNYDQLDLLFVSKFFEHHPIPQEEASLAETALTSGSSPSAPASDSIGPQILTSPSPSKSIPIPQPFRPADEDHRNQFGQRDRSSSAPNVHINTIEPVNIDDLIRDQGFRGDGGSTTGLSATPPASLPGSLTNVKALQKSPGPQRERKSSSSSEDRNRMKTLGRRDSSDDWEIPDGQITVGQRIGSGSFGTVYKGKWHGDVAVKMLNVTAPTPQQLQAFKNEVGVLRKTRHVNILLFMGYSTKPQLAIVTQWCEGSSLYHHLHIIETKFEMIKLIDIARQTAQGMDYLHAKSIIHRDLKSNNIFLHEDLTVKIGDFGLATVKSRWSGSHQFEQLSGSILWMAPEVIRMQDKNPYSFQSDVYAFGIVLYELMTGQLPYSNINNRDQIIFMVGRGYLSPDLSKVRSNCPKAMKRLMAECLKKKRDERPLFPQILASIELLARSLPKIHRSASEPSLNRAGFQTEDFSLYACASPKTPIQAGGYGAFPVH
# Sequence of Serine/threonine-protein kinase Chk2 (Homo sapiens) (O96017 whole entry): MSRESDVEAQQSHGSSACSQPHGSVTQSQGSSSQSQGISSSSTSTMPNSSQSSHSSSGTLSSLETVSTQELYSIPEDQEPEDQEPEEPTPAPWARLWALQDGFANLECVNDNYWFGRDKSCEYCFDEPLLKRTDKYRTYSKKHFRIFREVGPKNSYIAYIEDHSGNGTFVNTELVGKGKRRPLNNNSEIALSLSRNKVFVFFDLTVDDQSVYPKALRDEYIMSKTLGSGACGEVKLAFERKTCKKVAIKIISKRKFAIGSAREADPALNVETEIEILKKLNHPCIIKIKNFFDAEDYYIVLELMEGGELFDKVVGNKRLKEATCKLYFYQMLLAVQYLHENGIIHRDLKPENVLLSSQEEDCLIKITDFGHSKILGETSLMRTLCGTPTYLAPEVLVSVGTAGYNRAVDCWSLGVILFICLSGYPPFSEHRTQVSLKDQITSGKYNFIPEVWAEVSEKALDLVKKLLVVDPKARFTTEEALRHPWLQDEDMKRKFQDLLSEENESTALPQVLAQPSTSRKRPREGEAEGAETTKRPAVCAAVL
# Sequence of Tyrosine-protein kinase receptor UFO (Homo sapiens) (P30530 whole entry): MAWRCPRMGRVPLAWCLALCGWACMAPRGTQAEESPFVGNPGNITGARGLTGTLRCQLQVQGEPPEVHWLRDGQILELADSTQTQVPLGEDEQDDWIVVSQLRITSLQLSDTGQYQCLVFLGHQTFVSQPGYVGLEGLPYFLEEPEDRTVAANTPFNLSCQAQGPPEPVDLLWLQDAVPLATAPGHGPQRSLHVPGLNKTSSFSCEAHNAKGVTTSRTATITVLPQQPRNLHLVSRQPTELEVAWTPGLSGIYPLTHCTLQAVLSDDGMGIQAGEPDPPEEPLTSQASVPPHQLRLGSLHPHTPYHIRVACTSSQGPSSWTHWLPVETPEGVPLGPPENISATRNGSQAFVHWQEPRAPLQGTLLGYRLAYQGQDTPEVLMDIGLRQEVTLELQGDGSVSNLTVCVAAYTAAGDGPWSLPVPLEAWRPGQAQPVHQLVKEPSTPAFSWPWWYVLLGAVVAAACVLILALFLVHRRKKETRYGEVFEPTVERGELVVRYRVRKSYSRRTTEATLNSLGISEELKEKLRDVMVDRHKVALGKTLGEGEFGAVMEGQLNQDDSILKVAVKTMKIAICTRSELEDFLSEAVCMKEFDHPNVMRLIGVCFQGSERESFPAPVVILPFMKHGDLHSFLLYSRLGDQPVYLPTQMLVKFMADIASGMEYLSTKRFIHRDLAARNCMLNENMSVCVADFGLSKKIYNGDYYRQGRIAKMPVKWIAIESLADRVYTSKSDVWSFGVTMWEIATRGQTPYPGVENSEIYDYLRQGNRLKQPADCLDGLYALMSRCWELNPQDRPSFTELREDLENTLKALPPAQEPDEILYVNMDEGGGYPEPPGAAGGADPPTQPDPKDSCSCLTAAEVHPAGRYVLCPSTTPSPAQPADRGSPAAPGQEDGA
Structure (SMILES),inhibition [1],inhibition [2],inhibition [3],inhibition [4],inhibition [5],inhibition [6],inhibition [7],inhibition [8],inhibition [9],inhibition [10],inhibition [11]
CN1CCN(c2ccc(-c3cnc4c(c3)N(Cc3cc(Cl)ccc3Cl)CCN4)cn2)CC1,< 50%,< 50%,< 50%,< 50%,< 50%,< 50%,< 50%,< 50%,< 50%,< 50%,< 50%
COC1CCN(C(=O)c2ccc(-c3cnc4c(c3)N(Cc3cc(Cl)ccc3C(F)(F)F)CCN4)cc2)CC1,–,–,< 50%,< 50%,–,< 50%,–,< 50%,–,< 50%,–
O=C(c1ccc(-c2cnc3c(c2)N(Cc2cc(Cl)ccc2C(F)(F)F)CCN3)cc1)N1CCCCC1,–,–,< 50%,< 50%,–,< 50%,–,< 50%,–,< 50%,–
FC(F)(F)c1ccc(Cl)cc1CN1CCNc2ncc(-c3ccnc(N4CCNCC4)c3)cc21,< 50%,< 50%,< 50%,< 50%,< 50%,< 50%,< 50%,< 50%,< 50%,< 50%,< 50%
CN1CCN(c2ccc(-c3cnc4c(c3)N(Cc3c(F)ccc(F)c3Cl)CCN4)cn2)CC1,< 50%,< 50%,< 50%,< 50%,< 50%,< 50%,< 50%,< 50%,< 50%,< 50%,< 50%

# Other lines, results leading:
inhibition [1],inhibition [2],inhibition [3],inhibition [4],inhibition [5],inhibition [6],inhibition [7],inhibition [8],inhibition [9],inhibition [10],inhibition [11],Structure (SMILES)
< 50%,< 50%,< 50%,< 50%,< 50%,< 50%,< 50%,< 50%,< 50%,< 50%,< 50%,CN1CCN(c2ccc(-c3cnc4c(c3)N(Cc3cc(Cl)ccc3C(F)(F)F)CCN4)cn2)CC1
< 50%,< 50%,< 50%,< 50%,< 50%,< 50%,< 50%,< 50%,< 50%,< 50%,< 50%,CC(=O)N1CCN(c2cc(-c3cnc4c(c3)N(Cc3cc(Cl)ccc3C(F)(F)F)CCN4)ccn2)CC1
–,–,< 50%,< 50%,–,< 50%,–,< 50%,–,< 50%,–,O=C(O)c1ccc(-c2cnc3c(c2)N(Cc2cc(Cl)ccc2C(F)(F)F)CCN3)cc1
–,–,< 50%,< 50%,–,< 50%,–,93%,–,< 50%,88.7%,O=C(c1ccc(-c2cnc3c(c2)N(Cc2cc(Cl)ccc2C(F)(F)F)CCN3)cc1)N1CCC(N2CCCC2)CC1
< 50%,< 50%,< 50%,< 50%,< 50%,< 50%,< 50%,< 50%,< 50%,< 50%,< 50%,CN1CCN(c2ccc(-c3cnc4c(c3)N(Cc3cc(F)ccc3F)CCN4)cn2)CC1
